Converted amounts (≈) assume the structure as drawn.
Tests used:
Clostridioides difficile [1] = experiment: Antibacterial activity against rifampicin/fluoroquinolone-resistant Clostridioides difficile CB1942 harboring rpoBQ489K/gyrAD71Y/T82A mutant at 1:1 compound to metronidazole molar ratio measured after 3 days in presence of metronidazole; type: functional; conditions: CB1942, 72 h, time 3 day
Helicobacter pylori [2] = experiment: Antibacterial activity against rifampicin-resistant Helicobacter pylori CB1903 harboring rpoBD530V mutant at 1:1 compound to metronidazole molar ratio measured after 5 days in presence of metronidazole by agar dilution method; type: functional; conditions: CB1903, 120 h, time 5 day
Outline: (§1)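 Agar dilution per CLSI. Wild-type ATCC 700392 (CB1531) and its derivatives carry defined resistance determinants. Drugs, alone or in 1:1 molar mixtures, were diluted 2-fold from 100× stocks into Mueller–Hinton agar with aged (≥2 weeks) sheep blood (5% v/v). MIC read after 5 days at 35 °C under microaerobic conditions from a campylobacter gas-generating system.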

Helicobacter pylori [3] = experiment: Antibacterial activity against metronidazole-resistant Helicobacter pylori CB1573 harboring rdxAR16S mutant at 1:1 compound to metronidazole molar ratio measured after 5 days in presence of metronidazole by agar dilution method; type: functional; conditions: CB1573, 120 h, time 5 day; outline: as §1
Helicobacter pylori [4] = experiment: Antibacterial activity against Helicobacter pylori clinical isolate USA; type: functional
Gardnerella vaginalis [5] = experiment: Antibacterial activity against Gardnerella vaginalis ATCC 14018; type: functional
Bacteroides uniformis = experiment: Antibacterial activity against Bacteroides uniformis MMX 1277; type: functional
Clostridioides difficile [6] = experiment: Antibacterial activity against rifampicin/fluoroquinolone-resistant Clostridioides difficile CB1942 harboring rpoBQ489K/gyrAD71Y/T82A mutant measured after 3 days; type: functional; conditions: CB1942, 72 h, time 3 day
Bifidobacterium longum = experiment: Antibacterial activity against Bifidobacterium longum ATCC 15707; type: functional
Gardnerella vaginalis [7] = experiment: Antibacterial activity against Gardnerella vaginalis ATCC 49145; type: functional
Peptostreptococcus sp. = experiment: Antibacterial activity against Peptostreptococcus magnus ATCC 14956; type: functional
Clostridioides difficile [8] = experiment: Antibacterial activity against rifampicin-resistant Clostridioides difficile CB1934 harboring rpoBQ489K mutant measured after 3 days; type: functional; conditions: CB1934, 72 h, time 3 day
Veillonella parvula = experiment: Antibacterial activity against Veillonella parvula ATCC 17745 MMX 1272; type: functional
Clostridioides difficile [9] = experiment: Antibacterial activity against fluoroquinolone-resistant Clostridioides difficile CB1941 harboring gyrAD71Y/T82A mutant at 1:1 compound to metronidazole molar ratio measured after 3 days in presence of metronidazole; type: functional; conditions: CB1941, 72 h, time 3 day
Helicobacter pylori [10] = experiment: Antibacterial activity against metronidazole-resistant Helicobacter pylori CB1573 harboring rdxAR16S mutant measured after 5 days by agar dilution method; type: functional; conditions: CB1573, 120 h, time 5 day; outline: as §1
Clostridioides difficile [11] = experiment: Antibacterial activity against rifampicin/fluoroquinolone-resistant Clostridioides difficile CB1940 harboring rpoBQ489K/gyrAA118S mutant at 1:1 compound to metronidazole molar ratio measured after 3 days in presence of metronidazole; type: functional; conditions: CB1940, 72 h, time 3 day
Clostridioides difficile [12] = experiment: Antibacterial activity against Clostridioides difficile ATCC 9689; type: functional
Clostridioides difficile [13] = experiment: Antibacterial activity against fluoroquinolone-resistant Clostridioides difficile CB1941 harboring gyrAD71Y/T82A mutant measured after 3 days; type: functional; conditions: CB1941, 72 h, time 3 day
Helicobacter pylori [14] = experiment: Antibacterial activity against rifampicin-resistant Helicobacter pylori CB1614 harboring rpoBL525I/D530N at 1:1 compound to metronidazole molar ratio measured after 5 days in presence of metronidazole by agar dilution method; type: functional; conditions: CB1614, 120 h, time 5 day; outline: as §1
Helicobacter pylori [15] = experiment: Antibacterial activity against rifampicin-resistant Helicobacter pylori CB1903 harboring rpoBD530V mutant measured after 5 days by agar dilution method; type: functional; conditions: CB1903, 120 h, time 5 day; outline: as §1
[16] = test system: Porphyromonas asaccharolytica; experiment: Antibacterial activity against metronidazole-resistant Prevotella asaccharolytica MMX 3552; type: functional
[17] = test system: Bacteroides thetaiotaomicron; experiment: Antibacterial activity against metronidazole-resistant Bacteroides thetaiotaomicron MMX 3409; type: functional
Actinomyces naeslundii = experiment: Antibacterial activity against Actinomyces naeslundii ATCC 1210; type: functional
Clostridioides difficile [18] = experiment: Antibacterial activity against Clostridioides difficile clinical isolate China; type: functional
Clostridioides difficile [19] = experiment: Antibacterial activity against rifampicin-resistant Clostridioides difficile CB1934 harboring rpoBQ489K mutant at 1:1 compound to metronidazole molar ratio measured after 3 days in presence of metronidazole; type: functional; conditions: CB1934, 72 h, time 3 day
Helicobacter pylori [20] = experiment: Antibacterial activity against Helicobacter pylori ATCC 700392 at 1:1 compound to metronidazole molar ratio measured after 5 days in presence of metronidazole by agar dilution method; type: functional; conditions: ATCC 700392, 120 h, time 5 day; outline: as §1
Clostridioides difficile [21] = experiment: Antibacterial activity against rifampicin-resistant Clostridioides difficile harboring rpoBQ489K mutant; type: functional
Prevotella disiens [22] = experiment: Antibacterial activity against Prevotella disiens MMX 3457; type: functional
Clostridioides difficile [23] = experiment: Antibacterial activity against fluoroquinolone-resistant Clostridioides difficile CB1939 at 1:1 compound to metronidazole molar ratio measured after 3 days in presence of metronidazole; type: functional; conditions: CB1939, 72 h, time 3 day
Prevotella bivia = experiment: Antibacterial activity against Prevotella bivia ATCC 29303/MMX 5718; type: functional
Helicobacter pylori [24] = experiment: Antibacterial activity against rifampicin-resistant Helicobacter pylori CB1902 harboring rpoBV149F mutant at 1:1 compound to metronidazole molar ratio measured after 5 days in presence of metronidazole by agar dilution method; type: functional; conditions: CB1902, 120 h, time 5 day; outline: as §1
Fusobacterium nucleatum = experiment: Antibacterial activity against Fusobacterium nucleatum ATCC 25586; type: functional
Prevotella intermedia = experiment: Antibacterial activity against Prevotella intermedia ATCC 25611 MMX 3002; type: functional
Helicobacter pylori [25] = experiment: Antibacterial activity against Helicobacter pylori clinical isolate China; type: functional
Prevotella disiens [26] = experiment: Antibacterial activity against Prevotella disiens MMX 3446; type: functional
Clostridioides difficile [27] = experiment: Antibacterial activity against rifampicin/fluoroquinolone-resistant Clostridioides difficile CB1940 harboring rpoBQ489K/gyrAA118S mutant measured after 3 days; type: functional; conditions: CB1940, 72 h, time 3 day
Staphylococcus aureus = experiment: Antibacterial activity against Staphylococcus aureus ATCC 29213; type: functional
Clostridioides difficile [28] = experiment: Antibacterial activity against Clostridioides difficile BAA 1382; type: functional
Syrian golden hamster = experiment: Antibacterial activity against Clostridioides difficile UNT-103-1 infected in Syrian hamster assessed as mortality at 20 mg/kg, po administered once a daily for 5 days after 18 hrs post 10 mg/kg clindamycin treatment and measured upto 21 days; type: functional, Mesocricetus auratus; conditions: time <= 21 day
Outline: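 Male Golden Syrian hamsters (80-90 g), housed singly, were gavaged with C. difficile UNT103-1 grown in sporulation medium broth and diluted to OD600 1 in prereduced broth. […] From 18 h later, drug or vehicle was given by oral gavage once daily for 5 days. Survival was recorded through day 21.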

## CO[C@H]1/C=C/O[C@@]2(C)Oc3c(C)c(O)c4c(O)c(c(/C=N/N5CCN(C)CC5)c(O)c4c3C2=O)NC(=O)/C(C)=C\C=C\[C@H](C)[C@H](O)[C@@H](C)[C@@H](O)[C@@H](C)[C@H](OC(C)=O)[C@@H]1C [RIFAMPIN]
Clostridioides difficile [1]
  MIC: 2 µg/mL
Helicobacter pylori [2]
  MIC: 16 µg/mL
Helicobacter pylori [3]
  MIC: 0.25 µg/mL
Helicobacter pylori [4]
  MIC: ≥ 0.007 µg/mL
Gardnerella vaginalis [5]
  MIC: 0.5 µg/mL (≈ 0.608 µM)
Bacteroides uniformis
  MIC: 0.5 µg/mL (≈ 0.608 µM)
Clostridioides difficile [6]
  MIC: > 32 µg/mL
Bifidobacterium longum
  MIC: 0.5 µg/mL (≈ 0.608 µM)
Gardnerella vaginalis [7]
  MIC: 0.5 µg/mL (≈ 0.608 µM)
Peptostreptococcus sp.
  MIC: 1 µg/mL (≈ 1.22 µM)
Clostridioides difficile [8]
  MIC: > 32 µg/mL
Veillonella parvula
  MIC: 4 µg/mL (≈ 4.86 µM)
Clostridioides difficile [9]
  MIC: ≤ 0.03 µg/mL
Helicobacter pylori [10]
  MIC: 0.5 µg/mL (≈ 0.608 µM)
Clostridioides difficile [11]
  MIC: 2 µg/mL
Clostridioides difficile [12]
  MIC: 0.001 µg/mL (≈ 0.00122 µM)
Clostridioides difficile [13]
  MIC: ≤ 0.03 µg/mL
Helicobacter pylori [14]
  MIC: 8 µg/mL
Helicobacter pylori [15]
  MIC: > 32 µg/mL
[16]
  MIC: 0.004 µg/mL (≈ 0.00486 µM)
[17]
  MIC: 0.5 µg/mL (≈ 0.608 µM)
Actinomyces naeslundii
  MIC: 0.03 µg/mL (≈ 0.0365 µM)
Clostridioides difficile [18]
  MIC: 0.06 µg/mL (≈ 0.0729 µM)
  MIC90: ≥ 128 µg/mL
Clostridioides difficile [19]
  MIC: 2 µg/mL
Helicobacter pylori [20]
  MIC: 0.5 µg/mL
Clostridioides difficile [21]
  MIC: 0.25 µg/mL (≈ 0.304 µM)
Prevotella disiens [22]
  MIC: 0.5 µg/mL (≈ 0.608 µM)
Clostridioides difficile [23]
  MIC: ≤ 0.03 µg/mL
Prevotella bivia
  MIC: 0.5 µg/mL (≈ 0.608 µM)
Helicobacter pylori [24]
  MIC: 8 µg/mL
Fusobacterium nucleatum
  MIC: 0.5 µg/mL (≈ 0.608 µM)
Prevotella intermedia
  MIC: 0.12 µg/mL (≈ 0.146 µM)
Helicobacter pylori [25]
  MIC: ≤ 0.06 µg/mL
  MIC90: 0.5 µg/mL (≈ 0.608 µM)
Prevotella disiens [26]
  MIC: 0.12 µg/mL (≈ 0.146 µM)
Clostridioides difficile [27]
  MIC: > 32 µg/mL
Staphylococcus aureus
  MIC: 0.008 µg/mL (≈ 0.00972 µM)
Clostridioides difficile [28]
  MIC: 0.001 µg/mL (≈ 0.00122 µM)

## CN[C@H](CC(C)C)C(=O)N[C@H]1C(=O)N[C@@H](CC(N)=O)C(=O)N[C@H]2C(=O)N[C@H]3C(=O)N[C@H](C(=O)N[C@H](C(=O)O)c4cc(O)cc(O)c4-c4cc3ccc4O)[C@H](O)c3ccc(c(Cl)c3)Oc3cc2cc(c3O[C@@H]2O[C@H](CO)[C@@H](O)[C@H](O)[C@H]2O[C@H]2C[C@](C)(N)[C@H](O)[C@H](C)O2)Oc2ccc(cc2Cl)[C@H]1O [VANCOMYCIN]
Syrian golden hamster
  Activity: 80%

— ChEMBL document CHEMBL5131497, “Design, Synthesis, and Characterization of TNP-2198, a Dual-Targeted Rifamycin-Nitroimidazole Conjugate with Potent Activity against Microaerophilic and Anaerobic Bacterial Pathogens” (J Med Chem, 2022)
